The source made the active and inactive calls.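 Rule for the calls, unless noted: active = inhibition at or above 50% relative to wild type and mutant plate controls; inactive = inhibition below 50%.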
Legend:
[1] = inhibitors of TNFa-induced NFkB p65 translocation, primary screen, imaging, HUVEC, MLSMR starter and 10KST1 sets (AID 438;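 active = inhibition above 20% together with a positive visual image hit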;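 note: compound added about 3h40 before a 20 min TNFalpha stimulation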;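 for inhibition: signal is the nuclear over cytoplasmic p65 intensity ratio per well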); conditions: HUVEC TNFa-induced p65 nuclear translocation; cell count: measured here: nuclei count (cytotoxicity indicator), at 2.08 µM; inhibition: at 2 µM, stronger effect = higher value, 0% TNFa-plus-vehicle, 100% no-TNFa wells
[2] = inhibitors of E-selectin induction by TNFa, primary screen, imaging, HUVEC, immunofluorescence, MLSMR starter and 10KST1 sets (AID 487;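 active = visually confirmed hit in the image check and inhibition above 20%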;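 for inhibition: signal is fraction of cell area covered by stained E-selectin grains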;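 for nuclei count: 100% = median nuclei count of all wells on the same plate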); conditions: HUVEC TNFalpha-induced E-selectin immunofluorescence imaging, at 2 µM; inhibition: stronger effect = higher value; nuclei count: measured here: cell number, toxicity
[3] = DUSP6 inhibitors restoring Erk phosphorylation by chemical complementation, primary imaging in DUSP6-transfected HeLa (AID 609;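 active = compounds giving at least 50% inhibition in the cell-based MKP-3 phosphatase rescue imaging test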;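 for inhibition: phospho-Erk level distribution per well compared with pooled transfected vehicle control wells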); conditions: HeLa MKP-3 transfected, phospho-Erk imaging KS statistic, at 10 µM, cells stimulated with TPA for 15 min
[4] = biological target: Dual specificity protein phosphatase 6 (Homo sapiens) (UniProt Q16828); test: as above; conditions: HeLa MKP-3 transfected, phospho-Erk imaging KS statistic; at 10 µM; stronger effect = higher value; cells stimulated with TPA for 15 min
Chain of Dual specificity protein phosphatase 6 (Homo sapiens) (Q16828 whole entry, looked up): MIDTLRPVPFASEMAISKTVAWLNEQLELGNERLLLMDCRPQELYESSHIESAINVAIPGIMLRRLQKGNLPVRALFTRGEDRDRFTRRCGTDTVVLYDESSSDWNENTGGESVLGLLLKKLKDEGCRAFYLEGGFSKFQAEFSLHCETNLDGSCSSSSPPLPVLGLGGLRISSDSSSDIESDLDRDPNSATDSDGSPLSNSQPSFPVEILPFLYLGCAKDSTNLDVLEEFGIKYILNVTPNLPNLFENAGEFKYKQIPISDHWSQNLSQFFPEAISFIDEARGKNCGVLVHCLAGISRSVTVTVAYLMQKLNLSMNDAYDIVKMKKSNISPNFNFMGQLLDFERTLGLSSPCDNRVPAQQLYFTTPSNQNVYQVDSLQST

[5] = biological target: Voltage-gated potassium channel subunit beta-2 (Rattus norvegicus) (UniProt P62483); test: KvBeta enzyme negative modulators, primary screen, biochemical, NADPH fluorescence (AID 622;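 active = fluorescence slope higher than the sample average by over 3 SD, cut at about -0.22 in these data, passing the limit was not always enough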;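 note: slope of raw intensity against log time taken from 70 to 1610 s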); conditions: recombinant KvBeta, 4-cyanobenzaldehyde reduction, at 10 µM, stronger effect = higher value
Chain of Voltage-gated potassium channel subunit beta-2 (Rattus norvegicus) (P62483 whole entry, looked up): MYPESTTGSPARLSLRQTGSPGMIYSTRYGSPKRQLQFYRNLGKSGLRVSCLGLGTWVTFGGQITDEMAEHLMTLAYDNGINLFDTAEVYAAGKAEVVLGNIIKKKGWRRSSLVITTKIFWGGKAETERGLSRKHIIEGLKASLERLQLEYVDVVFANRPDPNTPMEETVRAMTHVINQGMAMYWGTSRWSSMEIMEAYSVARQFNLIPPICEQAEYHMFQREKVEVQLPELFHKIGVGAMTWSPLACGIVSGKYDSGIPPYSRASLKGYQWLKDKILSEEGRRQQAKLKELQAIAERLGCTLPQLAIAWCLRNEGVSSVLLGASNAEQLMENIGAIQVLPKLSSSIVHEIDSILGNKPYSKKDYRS

[6] = biological target: Voltage-gated potassium channel subunit beta-2 (Rattus norvegicus) (UniProt P62483); test: KvBeta positive modulators, primary screen, biochemical, NADPH fluorescence (AID 623;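 active = NADPH fluorescence slope more negative than the mean of all samples by about 3 SD, 99.7% confidence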;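 note: fluorescence intensity change per second fitted from 20 to 320 s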); conditions: Recombinant KvBeta, NADPH fluorescence decrease slope, 10 min; at 10 µM; stronger effect = lower value
[7] = biological target: Alpha-2C adrenergic receptor (Homo sapiens) (UniProt P18825); test: modulators of alpha2C/GIRK thallium flux, primary screen, cell-based, HEK293 alpha2C/GIRK1/2 (AID 624;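 active = fluorescence slope after compound addition differing from the mean of all screened samples at 99.7% confidence, in either direction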;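 note: slope of fluorescence ratio to pre-addition baseline per second over 15 to 24 s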); conditions: thallium flux BTC fluorescence, at 10 µM, actives lie on both sides
Chain of Alpha-2C adrenergic receptor (Homo sapiens) (P18825 whole entry, looked up): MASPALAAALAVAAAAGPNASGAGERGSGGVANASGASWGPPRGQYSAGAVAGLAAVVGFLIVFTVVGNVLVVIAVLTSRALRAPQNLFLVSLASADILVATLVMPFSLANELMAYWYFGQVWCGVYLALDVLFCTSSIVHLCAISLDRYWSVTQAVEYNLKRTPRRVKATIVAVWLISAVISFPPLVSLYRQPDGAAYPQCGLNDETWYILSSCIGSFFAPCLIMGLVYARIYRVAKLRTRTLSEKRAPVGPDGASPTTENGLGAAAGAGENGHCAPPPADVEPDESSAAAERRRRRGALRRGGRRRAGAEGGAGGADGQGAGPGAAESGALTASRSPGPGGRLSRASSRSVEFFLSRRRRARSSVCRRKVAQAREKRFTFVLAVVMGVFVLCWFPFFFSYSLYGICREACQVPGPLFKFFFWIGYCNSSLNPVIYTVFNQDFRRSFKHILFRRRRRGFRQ

[8] = inhibitors of larval lipid processing in zebrafish, primary screen, whole organism, PED6 fluorescence, gall bladder and intestine (AID 686;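 active = a full or partial loss of lipid-probe fluorescence in the fish gall bladder, intestine or both, judged by eye; inactive = no fluorescence loss, or compound toxic to the fish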;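 note: larvae 5 to 7 days old with five fish per well; signal comes from phospholipase A2 cleavage of quenched PED6 carried via bile; overnight exposure to compound and PED6 before scoring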); conditions: Zebrafish larvae PED6 lipid processing, fluorescence scoring; screened at 20 µM (by protocol)
How it was run: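 System: live zebrafish larvae aged 5-7 days, whole organism; measure: graded gall bladder and intestinal fluorescence inhibition per well; incubation: overnight exposure; reagent: ingested quenched lipid PED6 at 100 nM; signal: By-eye fluorescence microscopy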

[9] = inhibitors of Chlamydomonas gravitaxis, primary screen, whole organism, Chlamydomonas reinhardtii, WT vs cilia-less mutant, absorbance, 96-well (AID 463189); conditions: OD600 absorbance, 2 days, at 10 µM, stronger effect = higher value;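 note: 0% = wild type cc124 cells in DMSO and 100% = ciliumless bld1 mutant cells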
[10] = measured here: cell density z-score
[11] = measured here: nuclear c-Myc green intensity z-score
[12] = measured here: nuclear pErk red intensity z-score, stronger effect = higher value

Compound	cell count [1]	inhibition [1]	inhibition [2]	nuclei count [2]	z-score [3, 10]	z-score [3, 11]	z-score [3, 12]	inhibition [4]	fluorescence slope [5]	NADPH fluorescence slope [6]	slope [7]	outcome [8]	inhibition [9]
Cc1ccc(C)n1Cc1ccc(C(=O)O)cc1	645	1.9% (inactive)	-32.8% (inactive)	154%	1.01	0.014	-0.0334	-6.86% (inactive)	-0.401 (inactive)	-4.4e-05 (inactive)	0.00514 (inactive)	inactive	-3.17% (inactive)
Cc1nc(Nc2ncc3c(n2)CCCC3=O)nc2ccccc12	372	3.8% (inactive)	26.2% (inactive)	122%	0.317	-0.989	1.03	9.42% (inactive)	-0.403 (inactive)	-0.000152 (inactive)	0.00649 (inactive)	inactive	22.8% (inactive)
[N-]=[N+]=CC(=O)c1ccnc(C(=O)C=[N+]=[N-])c1	544	-10.2% (inactive)	-164% (inactive)	136%	1.23	-1.66	-0.478	21.8% (inactive)	-0.54 (inactive)	-6.3e-05 (inactive)	0.00557 (inactive)	inactive	3.22% (inactive)
Cc1cc(C)n(C(=O)CSc2nc3ccccc3o2)n1	551	-6.6% (inactive)	-100% (inactive)	138%	0.355	0.587	0.0282	19.8% (inactive)	-0.488 (inactive)	-4.3e-05 (inactive)	0.00455 (inactive)	inactive	25.1% (inactive)
CCOC(=O)c1n[nH]c2ccccc12	354	-6.3% (inactive)	-168% (inactive)	110%	0.791	-0.274	-1.01	6.04% (inactive)	-0.399 (inactive)	1.6e-05 (inactive)	0.00468 (inactive)	inactive	-13% (inactive)
CC(C)(C)n1nnc(CCc2nnn(C(C)(C)C)n2)n1	276	-17.8% (inactive)	-32.2% (inactive)	104%	0.0896	1.07	-0.74	10.5% (inactive)	-0.44 (inactive)	-0.000126 (inactive)	0.00595 (inactive)	inactive	-11.8% (inactive)
COc1ccc(C2C(C#N)=C(N)Oc3n[nH]c(C)c32)cc1CSc1ccccn1 (stereo unspecified)	648	-1.9% (inactive)	9.1% (inactive)	168%	-0.678	1.17	-0.733	-5.62% (inactive)	-0.412 (inactive)	-3.1e-05 (inactive)	0.00563 (inactive)	inactive	-9.39% (inactive)
Cc1nc2n[nH]c(N)c2c2c1COC(C)(C)C2	674	-22.2% (inactive)	-454% (inactive)	178%	0.565	-1.79	-0.0762	5.57% (inactive)	-0.516 (inactive)	-0.000106 (inactive)	0.00411 (inactive)	inactive	3.25% (inactive)
N=c1c2c(-c3ccccc3)c(-c3ccccc3)n(Cc3ccccc3)c2ncn1CCCn1ccnc1	551	-6.7% (inactive)	17.5% (inactive)	142%	-0.862	0.115	-0.203	-1.75% (inactive)	-0.292 (inactive)	9.2e-06 (inactive)	0.00345 (inactive)	inactive	118% (active)
CCCOc1ccc(CSC(CC(=O)O)C(=O)O)cc1 (stereo unspecified)	542	1.4% (inactive)	-21% (inactive)	124%	1.34	-1.26	-1.51	-3.5% (inactive)	-0.332 (inactive)	1.3e-05 (inactive)	0.00503 (inactive)	inactive	15.7% (inactive)
COc1cccc(/C(O)=C2/C(=O)C(=O)N(CCCN(C)C)C2c2cccc(Cl)c2)c1 (stereo unspecified)	339	-13.6% (inactive)	-326% (inactive)	182%	0.0823	-0.754	0.354	11.3% (inactive)	-0.436 (inactive)	-5.7e-05 (inactive)	0.00508 (inactive)	inactive	1.66% (inactive)
CN1CCN(C(=O)CSc2nc(-c3cccs3)ccc2C#N)CC1	625	-11.3% (inactive)	21.9% (inactive)	138%	-0.668	-0.886	-0.831	6.04% (inactive)	-0.299 (inactive)	-1.3e-05 (inactive)	0.00609 (inactive)	inactive	21.2% (inactive)
